# Source: PubChem BioAssay
# Hits are enriched below; roughly 3.5% of the tested compounds scored in any of these assays.
# MrgX1 ag: agonists of human MrgX1 receptor. Q96LB2. B-score at 10 µM. actives 0.44% (n = 310,000). MrgX1-HEK293 cells, Fluo-4 calcium fluorescence, agonist mode; stronger effect = higher value;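 active means calcium response B-score plate-corrected fluorescence ratio at least 3 library SD, with starting fluorescence B-score inside 5 SD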
#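 Test system: HEK293 cells stably expressing human MrgX1 receptor; Input: fifteen thousand cells per well; Dosing: compound delivered in addition one of three; Schedule: overnight seeding, then 1 h dark dye loading; Technique: Fluo-4 NW calcium fluorescence; Measure: B-scored fluorescence response ratio; Controls: positive and negative controls per plate.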
# RGS4 inh: inhibitors of human RGS4; B-score at 10 µM; actives 0.45% (n = 310,000); AID 463165; P49798; HEK293 M3R/RGS4 inducible, Fluo-4 calcium flux; stronger effect = higher value; triggered by carbachol at its EC20;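 active means B-score, a plate-corrected calcium signal, over three deviations above library mean, with baseline fluorescence within five deviations of library mean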;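 further: RGS4 expression induced by doxycycline in cells with stable M3 receptor; B-score is computed from the integrated fluorescence ratio over baseline after carbachol; higher B-score means a larger calcium signal and so more RGS4 inhibition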
# Target sequence (P49798 whole entry, looked up): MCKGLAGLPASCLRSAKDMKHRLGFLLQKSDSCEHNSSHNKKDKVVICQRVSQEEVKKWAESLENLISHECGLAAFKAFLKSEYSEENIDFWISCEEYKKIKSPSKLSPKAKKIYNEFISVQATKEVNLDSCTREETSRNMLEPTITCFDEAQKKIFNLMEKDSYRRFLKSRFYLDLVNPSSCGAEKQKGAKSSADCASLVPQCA
# MrgX1 antagonist: human MrgX1 receptor antagonism, primary screen. B-score at 10 µM. MRGX1-HEK293 calcium flux, Fluo-4, BAM8-22 antagonism; stronger effect = lower value. actives 1.3% (n = 310,000). Q96LB2;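 active means calcium-response B-score plate-corrected more than 3 library SD below zero, starting fluorescence within 5 deviations, no agonist response on first addition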;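 further: peak minus trough fluorescence over baseline after final BAM8-22 challenge near maximal dose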
# MrgX1 allo act: human MrgX1 positive allosteric modulation, primary screen | MrgX1-HEK293, Fluo-4 calcium flux, FDSS; stronger effect = higher value | B-score at 10 µM | actives 0.63% (n = 310,000) | AID 588675;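 active means plate-corrected calcium response at least 3 library SD above typical, normal starting fluorescence, not activating the receptor alone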;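 further: compound read alongside a low EC10 to EC30 dose of BAM8-22 agonist; peak minus trough fluorescence over baseline measured at the second addition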
# RGS4 act: RGS4 potentiation or activation. B-score at 10 µM. actives 0.92% (n = 310,000). AID 463111. HEK293 M3R/inducible RGS4, carbachol calcium flux Fluo4; stronger effect = lower value;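 active means B-score of the integrated calcium signal more than 4 SD below the library mean, with starting fluorescence not abnormally high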;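 further: negative B-score means reduced calcium response which marks RGS4 activation or potentiation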
#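 test system = M3R-expressing HEK293 line, RGS4 induced by doxycycline | probe or stimulus = carbachol at ECmax as muscarinic agonist stimulus | timing = dye loading 30 min 37 °C, buffer rest 30 min RT | signal = calcium dye Fluo4 fluorescence | evaluation = B score from integrated fluorescence ratio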
# A number is an active result; 0 = inactive; - = no result given.
SMILES,MrgX1 ag,RGS4 inh,MrgX1 antagonist,MrgX1 allo act,RGS4 act
O=C(N/N=C/c1ccccn1)c1[nH]c2ccc([N+](=O)[O-])cc2c1-c1ccccc1,0,0,-5.1,0,0
COc1cc2nc(Nc3cccc(F)c3)nc(N)c2cc1OC,0,0,0,0,-7.05
CC(=O)C1C(c2ccc([N+](=O)[O-])cc2)c2c(noc2C)CC1(C)O (centres undefined),0,0,0,0,-8.54
C=CCn1c(NC(=O)c2ccco2)nc2ccccc21,0,0,0,0,0
CCCc1cc(N2CCOCC2)n2ncc(-c3ccccc3)c2n1,0,0,0,0,0
Cc1cc(C)cc(-n2ncc3c2CCCC3NC(=O)CCCn2cncn2)c1 (centres undefined),0,0,0,0,0
O=C(O)c1ccccc1-c1ccccc1C(=O)Nc1ccccc1,0,0,0,0,0
CC1CCCCC1NC(=O)Cn1nnc(-c2ccc(Cl)cc2)n1 (centres undefined),0,0,0,0,0
CCOC(=O)c1ccc(NC(=O)Cn2ncc(Cl)c(Cl)c2=O)cc1,0,0,-5.2,0,0
CN(C)c1ccc(C2C=C(c3ccc(Cl)cc3OC(F)F)Nc3ncnn32)cc1 (centres undefined),39.9,0,0,0,0
CS(=O)(=O)N(CC(=O)N1CCN(c2cccc(Cl)c2)CC1)C1CCCCC1,0,0,0,0,0
C#CCOCCOCCOCCNc1nc(N2CCN(C(=O)CCCCCCCCCCNC(=O)[C@@H](CCSC)n3cc(CCO)nn3)CC2)nc(N2CCN(C(=O)CCCCCCCCCCNC(=O)[C@H]([C@@H](C)CC)n3cc(CCCCCN)nn3)CC2)n1,0,-,0,15,-
CN1CCN(/N=C/c2ccc(-c3ccc([N+](=O)[O-])cc3Cl)o2)CC1,0,0,-4.6,0,0
COC(=O)c1ccccc1NC(=O)N[C@@H](C)C(=O)OC,0,0,0,0,0
CC1(C)CC(=O)c2sc(NS(=O)(=O)c3ccc([N+](=O)[O-])cc3)nc2C1,0,0,0,8,0
Cc1ccc(S(=O)(=O)c2nnn3c2nc(NC2CCN(Cc4ccccc4)CC2)c2ccccc23)cc1C,0,0,-11,8.3,0
O=C(NCCCO)c1nnc(Cc2c(F)cccc2Cl)o1,0,0,0,0,0
CC1CCN(CC(C)OC(=O)c2ccc3c(c2)OCCO3)CC1 (centres undefined),0,0,0,0,-7.29
COc1ccc(CNC(=O)C(c2cccs2)N(Cc2ccco2)C(=O)Cc2cccs2)cc1 (centres undefined),0,0,0,0,-7.4
COC1=C(Nc2ccc(C)cc2)C(=O)c2ccccc2C1=O,0,0,0,17.1,0
CC(=O)Nc1cccc(-c2csc(Nc3ccc(Cl)cn3)n2)c1,0,0,0,0,0
Cc1cc(C)cc(NC(=O)C2CCCN(c3nc(C)cc(C)n3)C2)c1 (centres undefined),0,0,0,0,0
C=CCNC(=S)NNC(=O)c1ccc([N+](=O)[O-])cc1,0,0,-7.9,0,0
COc1ccc(Nc2cc(C)nc(N)n2)cc1,0,0,0,0,0
Cc1nnc(N2C(=O)C(O)=C(C(=O)c3ccco3)C2c2ccc(C(C)C)cc2)s1 (centres undefined),0,0,0,0,0
SMILES,MrgX1 ag,RGS4 inh,MrgX1 antagonist,MrgX1 allo act,RGS4 act
O=C(O)c1csc(Br)c1Br,0,0,0,0,0
CN1/C(=C\C=O)C(C)(C)c2ccccc21,0,0,0,0,0
O=[N+]([O-])c1ccccc1-c1nc(-c2ccc(Br)o2)no1,0,0,0,0,0
Cc1ccc(S(=O)(=O)N2[C@@H](c3ccccc3F)C(C(=O)O)=CC[C@H]2c2ccc(Cl)c(Cl)c2)cc1,0,-,0,11.6,-
CC1=CC(=O)C(C(C)C)=C/C1=N\OC(=O)c1cccc2nc(C)oc12,0,0,-5,0,0
CCCCn1nc(NS(=O)(=O)c2cccc3nonc23)c2cc3cccc(C)c3nc21,0,0,0,7.1,0
CCc1ccccc1S(=O)(=O)Cc1ccc(C(=O)N2CCN(c3ccccc3OC)CC2)o1,0,0,0,0,-7.7
CN1CC=C2C(C#N)=C(N)C(C#N)(C#N)[C@H](c3ccoc3)[C@H]2C1,0,0,0,0,0
O=C(Nc1ccc(S(=O)(=O)N2CCCC2)cc1)c1ccc(CN2CCOCC2)cc1,0,0,0,0,0
CN(C)C(/C=C/Nc1ccc(C#N)cc1)=C(C#N)C#N,0,0,-5.2,0,0
CCCn1c(SCC(=O)Nc2cccc(NC(C)=O)c2)nnc1C(C)C,0,0,0,0,0
